The record followed here is ChEMBL document CHEMBL4831483, “Discovery and optimization of 2-((1H-indol-3-yl)thio)-N-benzyl-acetamides as novel SARS-CoV-2 RdRp inhibitors” (Eur J Med Chem, 2021).

pIC50: −log10 of the molar value.

Data set [1] relates to HEK-293T. Description: (§1) Cytotoxicity against human HEK293T cells assessed as reduction in cell viability incubated for 24 hrs by CCK8 assay. Particulars: hek-293t, 24 h; call rule not given here. It counts as cell-based. The gist of the method:
(§2)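 HEK293T cells in 96-well plates were exposed to compound at 0.78–100 μM for 24 h. CCK-8 reagent was then added for 1 h at 37 °C and OD450 read. Viability was normalised to DMSO-only cells to give CC50. Triplicate assays, mean ± SD.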
On the technique in general: Tetrazolium dyes change colour on reduction, which living cells bring about.

In data set [2] the target is T1, Replicase polyprotein 1ab (Severe acute respiratory syndrome coronavirus 2, UniProt P0DTD1). Description: (§3) Inhibition of SARS-CoV-2 RdRp transfected in human HEK293T cells cotransfected with Cov-Gluc by Gaussia luciferase reporter gene method. Particulars: for pIC50: read-out: IC50. The format is cell-based. Summed up:
(§4)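 HEK293T cells were co-transfected with CoV-Gluc reporter plus C-terminally flag-tagged codon-optimized nsp12, nsp7 and nsp8 plasmids (1:10:30:30). After 12 h, cells were re-seeded in 96-well plates at 10^4/well and treated with serially diluted compound. Gaussia luciferase activity in supernatants gave dose-response IC50. Triplicate assays, mean ± SD.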
(In general: Reporter assays use an easily measured gene product as a stand-in for the process of interest.)

Data set [3] deals with Replicase polyprotein 1ab (Severe acute respiratory syndrome coronavirus 2) (UniProt P0DTD1). Description: Inhibition of SARS-CoV-2 RdRp transfected in HEK293T cells cotransfected with CoV-Gluc assessed as decrease in plus and minus strand-Gluc RNA levels incubated for 24 hrs by qRT-PCR analysis. The format is cell-based. The conditions noted are these: dose 5-10 µM. Summed up:
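HEK293T cells were transfected with CoV-Gluc, nsp12, nsp7 and nsp8 plasmids (1:10:30:30). At 6 h post-transfection, medium was replaced with fresh medium containing compound, and cells were cultured a further 24 h. Total cellular RNA was extracted and CoV-Gluc RNA quantified by real-time qRT-PCR.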
In general terms: In qPCR the cycle at which signal appears reflects the starting amount.

Data set [4] can be described thus: as §1. The format is cell-based, HEK-293T. Particulars: HEK293T cells. The gist of the method:
as §2

The target of data set [5] is T1, Replicase polyprotein 1ab. Description: Inhibition of SARS-CoV-2 RdRp transfected in human HEK293T cells cotransfected nsp12. The format is cell-based. The gist of the method: as §4
Data set [6] relates to HEK293T. Description: Ratio of IC50 for inhibition of SARS-CoV-2 RdRp transfected in human HEK293T cells cotransfected nsp12 along with nsp14/nsp10 to IC50 for inhibition of SARS-CoV-2 RdRp transfected in human HEK293T cells cotransfected with nsp12. It counts as cell-based. Particulars: Severe acute respiratory syndrome coronavirus 2.
Data set [7] addresses T1, Replicase polyprotein 1ab. Description: Inhibition of SARS-CoV-2 RdRp transfected in human HEK293T cells cotransfected nsp12 along with nsp14 and nsp10. It counts as cell-based. Summed up: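 HEK293T cell-based Gaussia luciferase RdRp reporter assay. Cells were co-transfected with CoV-Gluc, nsp12, nsp7, nsp8, nsp10 and nsp14 plasmids (1:10:30:30:25:25) so that the nsp14/nsp10 exoribonuclease was present. Gluc activity was measured after compound treatment.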

Data set [8] has as its target Replicase polyprotein 1ab (Severe acute respiratory syndrome coronavirus 2) (UniProt P0DTD1). The description is as §3. The format is cell-based. The gist of the method:
as §4

The nature of data set [9]: Antiviral activity against HCoV-NL63 infected in LLC-MK2 cells assessed as reduction in viral replication treated 1 hr post infection and measured after 120 hrs post infection by MTS cell proliferation colorimetric assay. The format is functional, cell-based. The conditions noted are these: Human coronavirus NL63, LLC-MK2. The gist of the method:
(§5)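 HCT-8 cells infected with HCoV-OC43 at MOI 0.1, and LLC-MK2 cells infected with HCoV-NL63 strain Amsterdam I at MOI 0.01. Serial compound dilutions were added 1 h post-infection in 2% FBS. Incubation was 120 h at 33 °C in 5% CO2. MTS reagent was then added for 3 h at 37 °C and absorbance read at 490 nm.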

For data set [10], the system named is Human coronavirus OC43. Description: Antiviral activity against HCoV-OC43 infected in HCT-8 cells assessed as reduction in viral replication treated 1 hr post infection and measured after 120 hrs post infection by MTS cell proliferation colorimetric assay. It counts as functional, cell-based. Summed up:
as §5

In the case of `CN(C)CCOc1ccc(CNC(=O)CSc2cn(C)c3ccccc23)cc1`, the CC50 in data set [1] is more than 100 µM. For the same compound, the pIC50 in [2] is 5.05.
For `COc1ccccc1CN(C)C(=O)CSc1c[nH]c2ccccc12`, in data set [1], the cytotoxic concentration (CC50) is more than 100 µM. The pIC50 in [2] was 5.12.
Consider `Cn1cc(SCC(=O)NCc2ccc(C(F)(F)F)cc2)c2ccccc21`, for which, in data set [1], the CC50 was more than 100 µM. For the same compound, in data set [2] (hek293t), the IC50 result is reported as “Not Active”.
On to `COc1ccccc1CNC(=O)CSc1c[nH]c2ccc(Br)cc12`, for which the CC50 in data set [1] was more than 100 µM. Also, in [2], the pIC50 is 4.97.
For the compound `O=C(CSc1c[nH]c2ccccc12)NCc1ccc(C(F)(F)F)cc1`, the CC50 in data set [1] is more than 100 µM. Besides, in data set [2], the pIC50 is 5.10.
Consider `C[C@@H](NC(=O)CSc1c[nH]c2ccccc12)c1ccccc1`, for which the CC50 in [1] was more than 100 µM. The pIC50 in data set [2] was 5.18.
As for `O=C(CSc1c[nH]c2cc(Br)ccc12)NCc1ccc(Cl)c(Cl)c1`, the CC50 in data set [1] was 67.6 µM. Besides, in data set [2], the pIC50 was 5.06.
For `CN(C)CCOc1ccc(CNC(=O)CSc2c[nH]c3ccccc23)cc1`, the CC50 in [1] was more than 100 µM. Moreover, in data set [2], the pIC50 is 5.04.
With `COc1ccccc1CNC(=O)CSc1cn(C)c2ccccc12`, in data set [1], the half-maximal cytotoxic concentration (CC50) is more than 100 µM. In addition, in [2], the pIC50 was 5.01.
Taken in the same sequence, the figures for `O=C(CSc1c[nH]c2cccc(Br)c12)NCc1ccc(Cl)c(Cl)c1` were more than 100 µM and 5.14.
Regarding `CCC(CC)COC(=O)[C@H](C)N[P@](=O)(OC[C@H]1O[C@@](C#N)(c2ccc3c(N)ncnn23)[C@H](O)[C@@H]1O)Oc1ccccc1`, in data set [3], the inhibition result was “Dose-Dependent Effect”. Besides, the CC50 at 24 h in data set [4] was more than 100 µM.
Regarding `O=C(CSc1c[nH]c2ccccc12)NCc1ccccc1`, the CC50 in [1] is more than 100 µM. Besides, the pIC50 in [2] is 5.17.
As to `COc1ccccc1CNC(=O)CSc1c[nH]c2c(Br)cccc12`, in [1], the half-maximal cytotoxic concentration (CC50) was determined as 72.4 µM. The pIC50 in data set [2] was 5.15.
As to `COc1ccccc1CNC(=O)CSc1c[nH]c2c(-c3ccccc3)cccc12`, the results for the pIC50 in [5] and in [7] were 5.78 and 5.66, respectively. Further, the Ratio IC50 in data set [6] was found to be 1.32. Besides, the inhibition result in data set [3] and in data set [8] was “Dose-Dependent Effect” throughout. The CC50 in [1] is 95.5 µM.
With `CN(Cc1ccccc1)C(=O)CSc1c[nH]c2c(Br)cccc12`, the CC50 in data set [1] stood at 52.5 µM. Further, the pIC50 in data set [2] was 4.68.
For `Cn1cc(SCC(=O)NCc2ccc(Cl)c(Cl)c2)c2ccccc21`, the CC50 in data set [1] is more than 100 µM. Moreover, the pIC50 in [2] was 5.12.
For the compound `CN(Cc1ccccc1)C(=O)CSc1c[nH]c2ccccc12`, the pIC50 was 5.34 in data set [5] and 5.27 in data set [7]. Moreover, the Ratio IC50 in data set [6] amounted to 1.18. The inhibition entry in [3] and in data set [8] was “Dose-Dependent Effect” in each case. For the same compound, the CC50 in [1] is more than 100 µM.
Take `O=C(CSc1c[nH]c2ccc(Br)cc12)NCc1ccc(Cl)c(Cl)c1`: the CC50 in [1] is more than 100 µM. For the same compound, the negative-log IC50 (pIC50) in [2] was 5.01.
`Cn1cc(SCC(=O)NCc2ccccc2)c2ccccc21`: the CC50 in data set [1] stood at 95.5 µM. Also, the pIC50 in [2] was 4.57.
`CCOc1ccccc1CN(OC)C(=O)CSc1c[nH]c2cccc(Br)c12`: the pIC50 is 5.95 in [5], less than 4.30 in [9] and 5.72 in data set [7]. Besides, the Ratio IC50 in data set [6] turned out to be 1.7. Besides, the inhibition entry in data set [3] and in [8] was “Dose-Dependent Effect” in each case. Moreover, the Activity entry in [10] was “Dose-Dependent Effect”. Further, the CC50 in data set [1] is more than 100 µM.
On to `O=C(CSc1c[nH]c2c(Br)cccc12)NCc1ccc(Cl)c(Cl)c1`, for which the CC50 in data set [1] was more than 100 µM. Moreover, in [2], the pIC50 was 5.34.
`CN(Cc1ccccc1)C(=O)CSc1c[nH]c2cccc(Br)c12`: the CC50 in data set [1] was determined as 25.1 µM. The pIC50 in data set [2] was 5.33.
In the case of `O=C(CSc1c[nH]c2cccc(Br)c12)N(Cc1ccccc1)Cc1ccccc1`, the results for the pIC50 in data set [5] and in data set [7] were 5.42 and 5.41, respectively. In addition, the Ratio IC50 in [6] is 1.02. The inhibition result in data set [3] and in data set [8] was “Dose-Dependent Effect” throughout. The CC50 in [1] is 25.7 µM.
On to `O=C(CSc1c[nH]c2c(Br)cccc12)N(Cc1ccccc1)Cc1ccccc1`, for which the CC50 in [1] was more than 100 µM. Besides, the pIC50 in [2] was 5.15.
For `COc1ccccc1CNC(=O)CSc1c[nH]c2cccc(Br)c12` the same measures were more than 100 µM and 5.06.
Take `O=C(CSc1c[nH]c2ccccc12)N(Cc1ccccc1)Cc1ccccc1`: the pIC50 in data set [5] was 5.47; in data set [7] it was 5.40. Moreover, the Ratio IC50 in data set [6] is 1.2. For the same compound, the inhibition entry in data set [3] and in data set [8] was “Dose-Dependent Effect” each time. Besides, the CC50 in data set [1] was more than 100 µM.
As to `Cn1cc(SCC(=O)N(Cc2ccccc2)Cc2ccccc2)c2ccccc21`, the CC50 in data set [1] came to 91.2 µM. In data set [2], the pIC50 was 4.91.
As to `COc1ccccc1CNC(=O)CSc1c[nH]c2cc(Br)ccc12`, the CC50 in [1] was more than 100 µM. Also, in data set [2], the pIC50 was 5.00.

By CC50 is commonly meant the concentration at which the toxic effect on the cells reaches its halfway point. By pIC50 is commonly meant −log10 of the IC50, conventionally taken in molar units.
